Test results taken from ChEMBL document CHEMBL4392833, “Thiazolyl-pyrazole derivatives as potential antimycobacterial agents” (Bioorg Med Chem Lett, 2019).
Values after ≈ are worked out from the molar mass of the structure shown.

How the values were obtained:
[1] = system: Mycobacterium tuberculosis; test: Antitubercular activity against dormant stage of Mycobacterium tuberculosis H37Ra ATCC 25177 assessed as growth inhibition at 30 ug/ml after 12 days by XRMA relative to control; type: functional; conditions: H37Ra ATCC 25177, 288 h
[2] = (§1) Growth inhibition of human PANC1 cells by MTT assay; type: cell-based, PANC-1; conditions: PANC-1 cells
In short: (§2)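 Human cancer cell lines were exposed in vitro to a range of compound concentrations. Viability was read by MTT colorimetric assay, and GI50 and GI90 were derived from the concentration series.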

PANC-1 = test: as §1; type: cell-based; conditions: panc-1; in short: as §2
[3] = (§3) Growth inhibition of human HeLa cells by MTT assay; type: cell-based; conditions: HeLa cells; in short: as §2
HeLa = test: as §3; type: cell-based; conditions: hela; in short: as §2
[4] = system: Mycobacterium tuberculosis; test: Antitubercular activity against dormant stage of Mycobacterium tuberculosis H37Ra ATCC 25177 assessed as growth inhibition at 3 ug/ml after 12 days by XRMA relative to control; type: functional; conditions: H37Ra ATCC 25177, 288 h
[5] = (§4) Growth inhibition of human A549 cells by MTT assay; type: cell-based; conditions: A549 cells; in short: as §2
A549 = test: as §4; type: cell-based; conditions: a549; in short: as §2
[6] = system: Mycobacterium tuberculosis; test: Antitubercular activity against dormant stage of Mycobacterium tuberculosis H37Ra ATCC 25177 by two fold dilution technique; type: functional
In short: (§5)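 MIC against dormant-stage bacilli, read out by XTT reduction menadione assay (XRMA), with rifampicin MIC determined the same way as reference.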

[7] = system: Mycobacterium tuberculosis; test: Antitubercular activity against dormant stage of Mycobacterium tuberculosis H37Ra ATCC 25177 infected in human THP1 cells by nitrate reductase assay; type: functional, organism-based; conditions: for MIC90: H37Ra ATCC 25177; for IC50: H37Ra ATCC 25177, THP-1
THP-1 [8] = test: Cytotoxicity against human THP1 cells at 3 ug/ml; type: cell-based
[9] = system: Mycobacterium tuberculosis; test: Antitubercular activity against dormant stage of Mycobacterium tuberculosis H37Ra ATCC 25177 assessed as growth inhibition at 10 ug/ml after 12 days by XRMA relative to control; type: functional; conditions: H37Ra ATCC 25177, 288 h
THP-1 [10] = test: Cytotoxicity against human THP1 cells at 30 ug/ml; type: cell-based
[11] = system: Mycobacterium tuberculosis; test: Antitubercular activity against dormant stage of Mycobacterium tuberculosis H37Ra ATCC 25177 after 12 days by XRMA; type: functional, organism-based; conditions: H37Ra ATCC 25177, 288 h; in short: as §5
THP-1 [12] = test: Cytotoxicity against human THP1 cells at 10 ug/ml; type: cell-based
[13] = Growth inhibition of human THP1 cells; type: cell-based; conditions: THP-1 cells

| Structure (SMILES) | inhibition at 30 µg/mL [1] [%] | GI50 [2] [µg/mL] | GI90 (PANC-1) [µg/mL] | GI50 [3] [µg/mL] | GI90 (HeLa) [µg/mL] | inhibition at 3 µg/mL [4] [%] | GI50 [5] [µg/mL] | GI90 (A549) [µg/mL] | MIC90 [6] | MIC90 [7] | IC50 [7] | Activity (THP-1 [8]) [%] | inhibition at 10 µg/mL [9] [%] | Activity (THP-1 [10]) [%] | IC50 [11] | Activity (THP-1 [12]) [%] | GI50 [13] [µg/mL] |
| --- | --- | --- | --- | --- | --- | --- | --- | --- | --- | --- | --- | --- | --- | --- | --- | --- | --- |
| Cc1nc(C)c(-c2nn(-c3ccc(F)cc3)cc2/C=C/C(=O)c2c(O)cc(C)c(Cl)c2C)s1 | 10.1 | 35.2 (≈ 73.1 µM) | 97.41 (≈ 202 µM) | 59.3 (≈ 123 µM) | 128.28 (≈ 266 µM) | 3.39 | 33.5 (≈ 69.4 µM) | 84.31 (≈ 175 µM) | > 30 µg/mL | > 30 µg/mL | > 30 µg/mL | 13.12 | 9.47 | 41.43 | > 30000 nM | 18.42 |  |
| Cc1nc(C)c(-c2nn(-c3ccc(F)cc3)cc2/C=C/C(=O)c2cc(Cl)ccc2O)s1 | 3.39 | > 250 | > 250 | > 250 | > 250 | 2.66 | > 250 | > 250 | > 30 µg/mL | > 30 µg/mL | > 30 µg/mL | 16.49 | 5.49 | 36.55 | > 30 µg/mL | 34.74 |  |
| Cc1nc(C)c(-c2nn(-c3ccc(F)cc3)cc2/C=C/C(=O)c2cc(Br)ccc2O)s1 | 27.5 | > 250 | > 250 | 4.88 (≈ 9.79 µM) | 44.94 (≈ 90.2 µM) | 23.5 | > 250 | > 250 | > 30 µg/mL | > 30 µg/mL | > 30 µg/mL | 20.41 | 9 | 24.98 | > 30 µg/mL | 21.42 |  |
| Cc1ccc(O)c(C(=O)/C=C/c2cn(-c3ccc(F)cc3)nc2-c2sc(C)nc2C)c1 | 96 | 52.4 (≈ 121 µM) | 114.87 (≈ 265 µM) | 29.9 (≈ 68.9 µM) | 77.32 (≈ 178 µM) | 34.7 | 47.8 (≈ 110 µM) | 136.87 (≈ 316 µM) | 32.7 µM | 17.1 µM | 2860 nM | 14.14 | 61.7 | 24.3 | 5560 nM | 15.3 |  |
| Cc1ccc(O)c(C2=NNC(c3cn(-c4ccc(F)cc4)nc3-c3sc(C)nc3C)C2)c1 (stereo not drawn) | 36.7 | > 250 | > 250 | > 250 | > 250 | 24.8 | > 250 | > 250 | 46.4 µM | 33.4 µM | 11900 nM | 5.94 | 39.7 | 24.05 | 4310 nM | 10.7 |  |
| Cc1nc(C)c(-c2nn(-c3ccc(F)cc3)cc2C2CC(c3c(O)cc(C)c(Cl)c3C)=NN2)s1 (stereo not drawn) | 93.7 | 41.6 (≈ 83.9 µM) | 77.64 (≈ 157 µM) | 25.2 (≈ 50.8 µM) | 46.87 (≈ 94.5 µM) | 91 | 43.4 (≈ 87.4 µM) | 88.98 (≈ 179 µM) | 5.04 µM | 1.23 µM | 440 nM | 9.52 | 95.4 | 18.32 | 80 nM | 15.45 | > 30 |
| Cc1ccc2oc(-c3cn(-c4ccc(F)cc4)nc3-c3sc(C)nc3C)cc(=O)c2c1 | 92.2 | > 250 | > 250 | > 250 | > 250 | 47.8 | > 250 | > 250 | 5.89 µM | 1.23 µM | 160 nM | 0.8 | 88.6 | 4.94 | 1070 nM | 2.34 | > 30 |
| Cc1nc(C)c(-c2nn(-c3ccc(F)cc3)cc2/C=C/C(=O)c2cc(Cl)cc(Cl)c2O)s1 | 30.5 | > 250 | > 250 | > 250 | > 250 | 20.4 | > 250 | > 250 | > 30 µg/mL | > 30 µg/mL | > 30 µg/mL | 15.71 | 26.8 | 49.76 | > 30 µg/mL | 17.69 |  |
| Cc1nc(C)c(-c2nn(-c3ccc(F)cc3)cc2/C=C/C(=O)c2cc(Cl)c(C)cc2O)s1 | 92.7 | > 250 | > 250 | 34.9 (≈ 74.5 µM) | 87.29 (≈ 187 µM) | 3.95 | > 250 | > 250 | 49.7 µM | 7.56 µM | 1920 nM | 10.73 | 16.3 | 17.45 | 2440 nM | 13.26 |  |
| Cc1nc(C)c(-c2nn(-c3ccc(F)cc3)cc2C2CC(c3cc(Cl)c(C)cc3O)=NN2)s1 (stereo not drawn) | 95.6 | 127 (≈ 264 µM) | > 250 | > 250 | > 250 | 38.8 | 146 (≈ 302 µM) | > 250 | 9.65 µM | 8.59 µM | 1620 nM | 9.1 | 43.5 | 17.93 | 520 nM | 10.66 | > 30 |
| CC(=O)O[C@H]1C(=O)[C@@]2(C)[C@H]([C@H](OC(=O)c3ccccc3)[C@]3(O)C[C@H](OC(=O)[C@H](O)[C@@H](NC(=O)c4ccccc4)c4ccccc4)C(C)=C1C3(C)C)[C@]1(OC(C)=O)CO[C@@H]1C[C@@H]2O [PACLITAXEL] |  |  | 5.715 (≈ 6.69 µM) |  | 0.075 (≈ 0.0878 µM) |  |  | 0.0706 (≈ 0.0827 µM) |  |  |  |  |  |  |  |  |  |
| CO[C@H]1/C=C/O[C@@]2(C)Oc3c(C)c(O)c4c(O)c(c(/C=N/N5CCN(C)CC5)c(O)c4c3C2=O)NC(=O)/C(C)=C\C=C\[C@H](C)[C@H](O)[C@@H](C)[C@@H](O)[C@@H](C)[C@H](OC(C)=O)[C@@H]1C [RIFAMPIN] |  | > 100 | > 100 | > 100 | > 100 |  | > 100 | > 100 | 0.91 µM |  |  |  |  |  |  |  |  |
